Test results published in ChEMBL document CHEMBL3608275, “Synthesis, nicotinic acetylcholine receptor binding, in vitro and in vivo pharmacology properties of 3'-(substituted pyridinyl)-deschloroepibatidine analogs” (Bioorg Med Chem, 2015).

Columns and labels:
Mus musculus [1] = assay: Antinociceptive activity in sc dosed mouse assessed as reduction of body rectal temperature; format: functional
[2] = biological target: T1, Neuronal acetylcholine receptor; alpha4/beta2 (Rattus norvegicus) (UniProt P09483+P12390); assay: Agonist activity at rat alpha4beta2 nAChR expressed in Xenopus laevis oocytes assessed as mean current response at 100 uM by two-electrode voltage clamp electrophysiology assay relative to acetylcholine; format: cell-based
[3] = biological target: Neuronal acetylcholine receptor subunit alpha-7 (Rattus norvegicus) (UniProt Q05941); assay: Agonist activity at rat alpha7 nAChR expressed in Xenopus laevis oocytes assessed as mean current response at 100 uM by two-electrode voltage clamp electrophysiology assay relative to acetylcholine; format: cell-based
Neuronal acetylcholine receptor subunit alpha-7 (Rattus norvegicus), sequence (Q05941 whole entry): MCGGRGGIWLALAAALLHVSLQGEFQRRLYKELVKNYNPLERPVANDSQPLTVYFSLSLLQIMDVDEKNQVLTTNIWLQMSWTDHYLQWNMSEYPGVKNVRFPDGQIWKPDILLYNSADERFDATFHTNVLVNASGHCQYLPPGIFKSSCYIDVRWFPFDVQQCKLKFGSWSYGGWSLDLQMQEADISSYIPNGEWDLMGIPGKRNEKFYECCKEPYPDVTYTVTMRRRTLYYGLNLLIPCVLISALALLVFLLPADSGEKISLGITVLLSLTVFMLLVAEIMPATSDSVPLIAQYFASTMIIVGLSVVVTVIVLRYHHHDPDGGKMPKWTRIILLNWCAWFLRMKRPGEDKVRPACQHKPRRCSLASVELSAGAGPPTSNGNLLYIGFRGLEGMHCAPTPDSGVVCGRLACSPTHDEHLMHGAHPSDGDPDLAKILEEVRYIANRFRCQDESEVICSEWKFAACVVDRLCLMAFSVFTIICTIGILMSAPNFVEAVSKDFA

Mus musculus [4] = assay: Antinociceptive activity in sc dosed mouse assessed as spontaneous locomotor activity measured for 10 mins; format: functional
Mus musculus [5] = assay: Antinociceptive activity in intratracheally dosed mouse assessed as maximum latency after 5 mins by tail-flick assay; settings: inhaled or nasal
[6] = biological target: T2, Neuronal acetylcholine receptor; alpha3/beta4 (Rattus norvegicus) (UniProt P04757+P12392); assay: Agonist activity at rat alpha3beta4 nAChR expressed in Xenopus laevis oocytes assessed as mean current response at 100 uM by two-electrode voltage clamp electrophysiology assay relative to acetylcholine; format: cell-based
Mus musculus [7] = assay: Antinociceptive activity in sc dosed mouse assessed as jumping or licking of paw behavior after 5 mins by hot-plate test
[8] = biological target: T3, Neuronal acetylcholine receptor; alpha4/beta2 (Rattus norvegicus, UniProt P09483+P12390); assay: Displacement of [3H]-epibatidine from alpha4beta2 nAChR in rat cerebral cortex homogenates after 4 hrs by liquid scintillation counting; format: tissue-based
T3 sequence (P09483 whole entry): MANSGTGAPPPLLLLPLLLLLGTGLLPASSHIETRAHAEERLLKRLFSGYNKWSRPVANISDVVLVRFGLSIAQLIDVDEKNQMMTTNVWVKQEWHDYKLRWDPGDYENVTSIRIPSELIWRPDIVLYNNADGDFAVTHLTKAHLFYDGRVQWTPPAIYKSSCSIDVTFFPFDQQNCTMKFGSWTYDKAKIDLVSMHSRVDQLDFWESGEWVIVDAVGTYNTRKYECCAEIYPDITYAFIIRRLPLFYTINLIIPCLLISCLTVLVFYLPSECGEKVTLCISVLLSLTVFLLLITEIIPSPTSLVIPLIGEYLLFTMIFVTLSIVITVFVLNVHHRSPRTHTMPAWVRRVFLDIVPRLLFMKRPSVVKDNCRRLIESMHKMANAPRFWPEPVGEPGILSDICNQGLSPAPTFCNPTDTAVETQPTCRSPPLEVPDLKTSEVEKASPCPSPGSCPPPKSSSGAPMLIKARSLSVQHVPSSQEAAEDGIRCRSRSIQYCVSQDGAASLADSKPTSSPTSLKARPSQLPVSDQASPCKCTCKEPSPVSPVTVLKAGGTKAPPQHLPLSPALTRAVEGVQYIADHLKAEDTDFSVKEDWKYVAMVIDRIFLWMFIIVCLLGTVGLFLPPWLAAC
T3 sequence (P12390 whole entry): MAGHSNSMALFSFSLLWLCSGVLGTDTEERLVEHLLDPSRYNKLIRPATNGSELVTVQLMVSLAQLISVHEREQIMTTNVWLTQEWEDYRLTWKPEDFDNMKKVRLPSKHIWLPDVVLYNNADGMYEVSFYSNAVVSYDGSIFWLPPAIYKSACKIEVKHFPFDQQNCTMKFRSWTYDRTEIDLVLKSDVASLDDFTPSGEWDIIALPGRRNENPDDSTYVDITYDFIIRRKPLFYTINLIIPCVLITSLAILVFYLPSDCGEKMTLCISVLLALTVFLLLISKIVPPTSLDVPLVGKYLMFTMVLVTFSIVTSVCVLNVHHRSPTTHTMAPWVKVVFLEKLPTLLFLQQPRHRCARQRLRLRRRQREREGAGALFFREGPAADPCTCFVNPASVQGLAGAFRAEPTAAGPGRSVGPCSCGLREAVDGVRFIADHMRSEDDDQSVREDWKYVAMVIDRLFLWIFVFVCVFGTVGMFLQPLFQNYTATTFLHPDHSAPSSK

[9] = biological target: T2, Neuronal acetylcholine receptor; alpha3/beta4 (Rattus norvegicus); assay: Antagonist activity at rat alpha3beta4 nAChR expressed in Xenopus laevis oocytes assessed as inhibition of acetylcholine-induced mean current response by measuring remaining current at 100 uM by two-electrode voltage clamp electrophysiology assay relative to control; values are per cent of control
[10] = biological target: T3, Neuronal acetylcholine receptor; alpha4/beta2; assay: Antagonist activity at rat alpha4beta2 nAChR expressed in Xenopus laevis oocytes assessed as inhibition of acetylcholine-induced mean current response by two-electrode voltage clamp electrophysiology assay; format: cell-based
Procedure, shortened: (§1)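 Rat nAChRs in Xenopus oocytes under two-electrode voltage clamp. […] IC50 is taken from concentration-inhibition curves.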

[11] = biological target: Neuronal acetylcholine receptor subunit alpha-7 (Rattus norvegicus, UniProt Q05941); assay: Antagonist activity at rat alpha7 nAChR expressed in Xenopus laevis oocytes assessed as inhibition of acetylcholine-induced mean current response by two-electrode voltage clamp electrophysiology assay; format: cell-based; procedure, shortened: as §1
Neuronal acetylcholine receptor subunit alpha-7, sequence (Q05941 whole entry): as the sequence (Q05941 whole entry) above

Mus musculus [12] = assay: Antinociceptive activity in mouse assessed as jumping or licking of paw behavior at 10 mg/kg, sc after 5 mins by hot-plate test; format: functional
[13] = biological target: Neuronal acetylcholine receptor; alpha3/beta4 (Rattus norvegicus, UniProt P04757+P12392); assay: Antagonist activity at rat alpha3beta4 nAChR expressed in Xenopus laevis oocytes assessed as inhibition of acetylcholine-induced mean current response by two-electrode voltage clamp electrophysiology assay; format: cell-based; procedure, shortened: as §1
Neuronal acetylcholine receptor; alpha3/beta4, sequence (P04757 whole entry): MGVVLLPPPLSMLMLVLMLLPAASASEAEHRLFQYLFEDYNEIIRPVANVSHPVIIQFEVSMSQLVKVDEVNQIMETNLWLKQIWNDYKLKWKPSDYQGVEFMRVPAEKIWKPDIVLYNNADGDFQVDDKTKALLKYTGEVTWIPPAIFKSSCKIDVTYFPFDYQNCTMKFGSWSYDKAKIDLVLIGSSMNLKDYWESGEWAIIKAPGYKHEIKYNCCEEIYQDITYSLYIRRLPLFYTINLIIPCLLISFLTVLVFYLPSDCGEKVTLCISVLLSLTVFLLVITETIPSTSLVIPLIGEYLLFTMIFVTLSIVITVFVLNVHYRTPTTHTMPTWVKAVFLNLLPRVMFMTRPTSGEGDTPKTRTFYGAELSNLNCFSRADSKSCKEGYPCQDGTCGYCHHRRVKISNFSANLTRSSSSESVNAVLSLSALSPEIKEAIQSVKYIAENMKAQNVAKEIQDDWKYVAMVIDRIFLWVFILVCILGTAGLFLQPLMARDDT
Neuronal acetylcholine receptor; alpha3/beta4, sequence (P12392 whole entry): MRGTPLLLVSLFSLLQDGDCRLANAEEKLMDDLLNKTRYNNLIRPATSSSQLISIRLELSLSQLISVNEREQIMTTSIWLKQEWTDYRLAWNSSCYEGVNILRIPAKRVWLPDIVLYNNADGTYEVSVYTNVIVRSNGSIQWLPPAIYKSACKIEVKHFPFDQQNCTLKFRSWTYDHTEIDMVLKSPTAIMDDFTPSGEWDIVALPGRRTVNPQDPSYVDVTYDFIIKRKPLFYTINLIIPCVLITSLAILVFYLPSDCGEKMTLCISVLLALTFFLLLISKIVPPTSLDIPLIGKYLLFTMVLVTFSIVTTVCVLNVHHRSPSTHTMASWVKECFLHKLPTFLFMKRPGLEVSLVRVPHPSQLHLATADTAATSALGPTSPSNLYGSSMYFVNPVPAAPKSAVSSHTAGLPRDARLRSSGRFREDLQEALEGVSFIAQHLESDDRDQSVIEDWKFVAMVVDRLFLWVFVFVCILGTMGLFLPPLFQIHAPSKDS

[14] = biological target: Neuronal acetylcholine receptor subunit alpha-7 (Rattus norvegicus) (UniProt Q05941); assay: Antagonist activity at rat alpha7 nAChR expressed in Xenopus laevis oocytes assessed as inhibition of acetylcholine-induced mean current response by measuring remaining current at 100 uM by two-electrode voltage clamp electrophysiology assay relative to control; values are per cent of control
Mus musculus [15] = assay: Antinociceptive activity in mouse assessed as maximum latency at 10 mg/kg, administered as intratracheally after 5 mins by tail-flick assay; format: functional
[16] = biological target: T1, Neuronal acetylcholine receptor; alpha4/beta2 (Rattus norvegicus); assay: Antagonist activity at rat alpha4beta2 nAChR expressed in Xenopus laevis oocytes assessed as inhibition of acetylcholine-induced mean current response by measuring remaining current at 100 uM by two-electrode voltage clamp electrophysiology assay relative to control; values are per cent of control
Mus musculus [17] = assay: Antinociceptive activity in mouse assessed as inhibition of nicotine-induced antinociception at 1000 ug/kg, sc after 5 mins by hot-plate test; format: functional
Mus musculus [18] = assay: Antinociceptive activity in intratracheally dosed mouse assessed as inhibition of nicotine-induced antinociception after 5 mins by tail-flick assay; format: functional
Mus musculus [19] = assay: Antinociceptive activity in sc dosed mouse assessed as inhibition of nicotine-induced antinociception after 5 mins by hot-plate test; format: functional

Compound	ED50 (Mus musculus [1]) [mg/kg]	Activity [2] [%]	Activity [3] [%]	ED50 (Mus musculus [4]) [mg/kg]	ED50 (Mus musculus [5]) [mg/kg]	Activity [6] [%]	ED50 (Mus musculus [7]) [mg/kg]	Ki [8] [nM]	residual activity [9] [%]	IC50 [10] [nM]	IC50 [11] [µM]	Activity (Mus musculus [12]) [%]	IC50 [13] [µM]	residual activity [14] [%]	Activity (Mus musculus [15]) [%]	residual activity [16] [%]	inhibition in vivo at 1 mg/kg (Mus musculus [17]) [%]	AD50 (Mus musculus [18]) [µg/kg]	AD50 (Mus musculus [19]) [µg/kg]
Clc1ccc([C@H]2C[C@H]3CC[C@H]2N3)cn1	0.004	131	150	0.001	0.006	97	0.004	–	–	–	–	–	–	–	–	–	–	–	–
Fc1ccc(-c2cncc([C@H]3C[C@H]4CC[C@H]3N4)c2)cn1 (racemic)	2.78	0	0	0.69	–	5.5	–	0.13	41	1300	60	10	33	36	10	7.9	10	2	–
c1cc(-c2cncc([C@H]3C[C@H]4CC[C@H]3N4)c2)ccn1 (racemic)	5	1	8.1	1.76	–	9.5	–	0.22	11	7100	179	4	23	69	7	3.9	20	39	–
Fc1cc(-c2cncc([C@H]3C[C@H]4CC[C@H]3N4)c2)ccn1 (racemic)	5.2	0	5.7	1.78	–	9.5	–	0.18	18	2900	233	34	23	90	13	8.1	46	1.2	–
Clc1cc(-c2cncc([C@H]3C[C@H]4CC[C@H]3N4)c2)ccn1 (racemic)	6.2	0	8.1	1.6	–	6.5	–	0.29	10	11000	97	30	20	47	10	5.7	36	110	–
COc1cc(-c2cncc([C@H]3C[C@H]4CC[C@H]3N4)c2)ccn1 (racemic)	10	0	16	–	–	6.1	–	0.094	7.2	1200	114	50	13	47	14	4	–	0.3	900
c1cncc(-c2cncc([C@H]3C[C@H]4CC[C@H]3N4)c2)c1 (racemic)	7	0	5.8	3	–	4.5	–	0.81	14	6400	117	14	22	59	3	5.3	–	0.68	2000
Clc1ccc(-c2cncc([C@H]3C[C@H]4CC[C@H]3N4)c2)cn1 (racemic)	5.5	0	4.8	0.56	–	3.1	–	0.12	12	2700	66	17	24	38	8	4.8	10	0.5	–
COc1ccc(-c2cncc([C@H]3C[C@H]4CC[C@H]3N4)c2)cn1 (racemic)	5.5	0	1.2	0.56	–	2.4	–	0.27	8.4	1800	30	17	8.2	18	8	4.5	10	0.5	–
CN1CCC[C@H]1c1cccnc1 [NICOTINE]	1	40	43	0.5	1.3	37	0.65	–	–	–	–	–	–	–	–	–	–	–	–
c1cnc2cc3c(cc2n1)[C@@H]1CNC[C@H]3C1 [VARENICLINE]	2.8	13	74	2.1	–	66	–	–	–	–	–	10	–	–	11	–	–	0.2	470
